# Columns and labels:
# [1] = tested on: Rattus norvegicus; assay: Compound was evaluated for diuretic activity determined by the ability to induce electrolytic excretion (Cl-) at a time period of 0-5 hr for dose 9 mg/kg; format: functional, Urine
# Method in brief: (§1)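 Female Sprague-Dawley rats weighing 160-170 g were dosed orally at 3, 9, 27 or 81 mg/kg, housed three per cage, with three cages per dose. Urinary Na+, K+ and Cl- (mequiv × 100) and urine volume (mL) were measured over 0-5 h and 0-24 h after dosing. A placebo group was run alongside.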
# [2] = tested on: Rattus norvegicus; assay: Compound was evaluated for diuretic activity determined by the ability to induce electrolytic excretion (Na+) at a time period of 0-5 hr for dose 3 mg/kg; format: functional, Urine; method in brief: as §1
# [3] = tested on: Rattus norvegicus; assay: Compound was evaluated for diuretic activity determined by the ability to induce electrolytic excretion (K+) at a time period of 0-24 hr for dose 27 mg/kg; format: functional, Urine; method in brief: as §1
# [4] = tested on: Rattus norvegicus; assay: Compound was evaluated for diuretic activity determined by the to induce electrolytic excretion (Cl-) at a time period of 0-24 hr for dose 81 mg/kg; format: functional, Urine; method in brief: as §1
# [5] = tested on: Rattus norvegicus; assay: Compound was evaluated for diuretic activity determined by the ability to induce electrolytic excretion (Na+) at a time period of 0-24 hr for dose 9 mg/kg; format: functional, Urine; method in brief: as §1
# [6] = tested on: Rattus norvegicus; assay: Compound was evaluated for diuretic activity determined by the ability to induce electrolytic excretion (Na+) at a time period of 0-5 hr for dose 27 mg/kg; format: functional, Urine; method in brief: as §1
# [7] = tested on: Rattus norvegicus; assay: Compound was evaluated for diuretic activity determined by the ability to induce electrolytic excretion (K+) at a time period of 0-5 hr for dose 9 mg/kg; format: functional, Urine; method in brief: as §1
# [8] = tested on: Rattus norvegicus; assay: Compound was evaluated for diuretic activity determined by the ability to induce electrolytic excretion (Cl-) at a time period of 0-5 hr for dose 81 mg/kg; format: functional, Urine; method in brief: as §1
# [9] = tested on: Rattus norvegicus; assay: Compound was evaluated for diuretic activity determined by the ability to induce electrolytic excretion (Cl-) at a time period of 0-24 hr for dose 27 mg/kg; format: functional, Urine; method in brief: as §1
# [10] = tested on: Rattus norvegicus; assay: Compound was evaluated for diuretic activity determined by the ability to induce electrolytic excretion (Cl-) at a time period of 0-24 hr for dose 3 mg/kg; format: functional, Urine; method in brief: as §1
# [11] = tested on: Rattus norvegicus; assay: Urine volumes was determined in Sprague-Dawley rats at time period of 0-5 hours at 9 mg/kg; format: functional
# Method in brief: (§2)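 Female Sprague-Dawley rats (160-170 g) were dosed orally at 3-81 mg/kg, with a placebo group. Housing was three rats per cage and three cages per dose. Urinary Na+, K+ and Cl- (mequiv × 100) and urine volume were measured over 0-5 h and 0-24 h.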
# [12] = tested on: Rattus norvegicus; assay: Compound was evaluated for diuretic activity determined by the ability to induce electrolytic excretion (K+) at a time period of 0-5 hr for dose 27 mg/kg; format: functional, Urine; method in brief: as §1
# [13] = tested on: Rattus norvegicus; assay: Compound was evaluated for diuretic activity determined by the ability to induce electrolytic excretion (Na+) at a time period of 0-5 hr for dose 9 mg/kg; format: functional, Urine; method in brief: as §1
# [14] = tested on: Rattus norvegicus; assay: Compound was evaluated for diuretic activity determined by the ability to induce electrolytic excretion (K+) at a time period of 0-24 hr for dose 3 mg/kg; format: functional, Urine; method in brief: as §1
# [15] = tested on: Rattus norvegicus; assay: Urine volumes was determined in Sprague-Dawley rats at time period of 0-5 hours at 3 mg/kg; format: functional; method in brief: as §2
# [16] = tested on: Rattus norvegicus; assay: Compound was evaluated for diuretic activity determined by the ability to induce electrolytic excretion (Cl-) at a time period of 0-24 hr for dose 9 mg/kg; format: functional, Urine; method in brief: as §1
# [17] = tested on: Rattus norvegicus; assay: Compound was evaluated for diuretic activity determined by the ability to induce electrolytic excretion (Na+) at a time period of 0-24 hr for dose 81 mg/kg; format: functional, Urine; method in brief: as §1
# [18] = tested on: Rattus norvegicus; assay: Compound was evaluated for diuretic activity determined by the ability to induce electrolytic excretion (Cl-) at a time period of 0-5 hr for dose 27 mg/kg; format: functional, Urine; method in brief: as §1
# [19] = tested on: Rattus norvegicus; assay: Compound was evaluated for diuretic activity determined by the ability to induce electrolytic excretion (K+) at a time period of 0-5 hr for dose 3 mg/kg; format: functional, Urine; method in brief: as §1
# [20] = tested on: Rattus norvegicus; assay: Urine volumes was determined in Sprague-Dawley rats at time period of 0-5 hours at 27 mg/kg; format: functional; method in brief: as §2
# [21] = tested on: Rattus norvegicus; assay: Urine volumes was determined in Sprague-Dawley rats at time period of 0-5 hours at 81 mg/kg; format: functional; method in brief: as §2
# [22] = tested on: Rattus norvegicus; assay: Compound was evaluated for diuretic activity determined by the ability to induce electrolytic excretion (Na+) at a time period of 0-24 hr for dose 3 mg/kg; format: functional, Urine; method in brief: as §1
# [23] = tested on: Rattus norvegicus; assay: Compound was evaluated for diuretic activity determined by the ability to induce electrolytic excretion (K+) at a time period of 0-24 hr for dose 81 mg/kg; format: functional, Urine; parameters: unit: mequiv × 100; method in brief: as §1
# [24] = tested on: Rattus norvegicus; assay: Compound was evaluated for diuretic activity determined by the ability to induce electrolytic excretion (K+) at a time period of 0-5 hr for dose 81 mg/kg; format: functional, Urine; method in brief: as §1
# [25] = tested on: Rattus norvegicus; assay: Compound was evaluated for diuretic activity determined by the ability to induce electrolytic excretion (Cl-) at a time period of 0-5 hr for dose 3 mg/kg; format: functional, Urine; method in brief: as §1
# [26] = tested on: Rattus norvegicus; assay: Compound was evaluated for diuretic activity determined by the ability to induce electrolytic excretion (Na+) at a time period of 0-24 hr for dose 27 mg/kg; format: functional, Urine; method in brief: as §1
# [27] = tested on: Rattus norvegicus; assay: Compound was evaluated for diuretic activity determined by the ability to induce electrolytic excretion (Na+) at a time period of 0-5 hr for dose 81 mg/kg; format: functional, Urine; method in brief: as §1
# [28] = tested on: Rattus norvegicus; assay: Compound was evaluated for diuretic activity determined by the ability to induce electrolytic excretion (K+) at a time period of 0-24 hr for dose 9 mg/kg; format: functional, Urine; method in brief: as §1
# [29] = tested on: Rattus norvegicus; assay: Urine volumes in Sprague-Dawley rats was determined at time period of 0-5 hours at 3 mg/kg; format: functional; method in brief: as §1
# [30] = tested on: Canis familiaris; assay: Diuretic activity in mongrel dog was determined by the ability of compound to induce electrolytic excretion (CL-) at a time period of 0-5 hr after administration of 5 mg/kg dose.
# [31] = tested on: Canis familiaris; assay: Diuretic activity in mongrel dog was determined by the ability to induce electrolytic excretion (Na+) at a time period of 0-5 hr after administration of 5 mg/kg dose.
# [32] = tested on: Rattus norvegicus; assay: Urine volumes in Sprague-Dawley rats was determined at time period of 0-5 hours at 81 mg/kg; format: functional; method in brief: as §1
# [33] = tested on: Rattus norvegicus; assay: Urine volumes in Sprague-Dawley rats was determined at time period of 0-5 hours at 27 mg/kg; format: functional; method in brief: as §1
# [34] = tested on: Rattus norvegicus; assay: Urine volumes was determined in Sprague-Dawley rats was determined at time period of 0-5 hours at 9 mg/kg; format: functional; method in brief: as §1
# [35] = tested on: Rattus norvegicus; assay: Compound was evaluated for diuretic activity determined by the ability to induce electrolytic excretion (Cl-) at a time period of 0-24 hr for dose 81 mg/kg; format: functional, Urine; method in brief: as §1
# [36] = tested on: Rattus norvegicus; assay: Urine volumes was determined at time period of 0-5 hours for dose 9 mg/kg; format: functional; method in brief: as §2
# [37] = tested on: Rattus norvegicus; assay: Urine volumes was determined at time period of 0-5 hours for dose 27 mg/kg; format: functional; method in brief: as §2
# [38] = tested on: Canis familiaris; assay: Diuretic activity in mongrel dog was determined by the ability to induce electrolytic excretion (K+) at a time period of 0-5 hr after administration of 5 mg/kg dose.
# [39] = tested on: Rattus norvegicus; assay: Urine volumes in Sprague-Dawley rats was determined at time period of 0-5 hours at 9 mg/kg; format: functional; method in brief: as §1
SMILES,Diuretic effect [1],Diuretic effect [2],Diuretic effect [3],Diuretic effect [5],Diuretic effect [6],Diuretic effect [7],Diuretic effect [8],Diuretic effect [9],Diuretic effect [10],Diuretic effect [12],Diuretic effect [13],Diuretic effect [14],Diuretic effect [16],Diuretic effect [17],Diuretic effect [18],Diuretic effect [19],Diuretic effect [22],Diuretic effect [23],Diuretic effect [24],Diuretic effect [25],also measured
CN(C)c1nc(N)c(-c2nc(N)[n+](C)o2)nc1Cl.[I-],35,55,62,224,100,2,95,209,153,6,60,114,169,389,56,2,185,68,5,37,Diuretic effect [4]: 322; Urine volume [11]: 27 mL; Urine volume [15]: 26 mL; Urine volume [20]: 29 mL; Urine volume [21]: 31 mL; Diuretic effect [26]: 299; Diuretic effect [27]: 154; Diuretic effect [28]: 97
CN(C)c1nc(N)c(-c2nc(N)no2)nc1Cl,48,64,82,258,107,2,57,270,170,1,88,97,200,352,63,2,202,53,1,40,Urine volume [29]: 28 mL; Diuretic effect [30]: 3; Diuretic effect [31]: 7.2; Urine volume [32]: 30 mL; Urine volume [33]: 31 mL; Urine volume [34]: 32 mL; Diuretic effect [35]: 267; Diuretic effect [36]: 7.2; Diuretic effect [26]: 341; Diuretic effect [27]: 108; Diuretic effect [28]: 83; Diuretic effect [37]: 0.6; Diuretic effect [38]: 0.6
C[n+]1oc(-c2nc(Cl)c(N)nc2N)nc1N.[I-],39,17,89,296,104,2,95,277,203,4,79,139,204,433,49,3,281,96,7,28,Urine volume [39]: 25 mL; Urine volume [29]: 25 mL; Urine volume [32]: 29 mL; Urine volume [33]: 27 mL; Diuretic effect [35]: 326; Diuretic effect [26]: 389; Diuretic effect [27]: 135; Diuretic effect [28]: 92

# — ChEMBL document CHEMBL1123503, “Synthesis and biological activity of 3-amino-5-(3,5-diamino-6-chloropyrazin-2-yl)-1,2,4-oxadiazole: an amiloride prodrug” (1986)
